Results reported in ChEMBL document CHEMBL4266039, “Overcoming Time-Dependent Inhibition (TDI) of Cytochrome P450 3A4 (CYP3A4) Resulting from Bioactivation of a Fluoropyrimidine Moiety” (J Med Chem, 2018).

Experiments:
Cytochrome P450 3A4 = Cytochrome P450 3A4 (Homo sapiens, UniProt P08684); assay: Inhibition of CYP3A4 in human liver microsomes using testosterone as substrate preincubated for 30 mins followed by substrate/NADPH addition measured after 10 mins by LC-MS/MS analysis; format: ADME
Beta-secretase 1 = Beta-secretase 1 (Homo sapiens, UniProt P56817); assay: Inhibition of purified human BACE1
Rattus norvegicus [1] = assay: Anti-alzheimer activity in rat assessed as reduction in amyloid beta40 levels in cerebrospinal fluid at 30 mg/kg, po relative to control; format: functional; design: scale not given: the % may be the effect or the level left
[2] = Half life in Han Wistar rat at 2 mg/kg, iv; format: ADME, organism-based; details: in vivo
Method in brief: (§1)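 Same Wistar Han rat PK study, intravenous arm at 2 mg/kg. Clearance, Vd,ss and t1/2 were taken from the iv data.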

[3] = Cmax in Han Wistar rat at 10 mg/kg, po; format: ADME, organism-based; design: dose 10 mg/kg, route oral; details: in vivo
Method in brief: (§2)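 Wistar Han rats received a single oral dose of 10 mg/kg. AUC(0-∞), Cmax and oral bioavailability (F%) were derived from this oral arm.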

[4] = Protein binding in rat plasma; format: ADME, cell-free; details: read-out: PPB (converted)
[5] = Oral bioavailability in Han Wistar rat at 10 mg/kg; format: ADME, organism-based; details: in vivo; method in brief: as §2
[6] = Clearance in Han Wistar rat at 2 mg/kg, iv; format: ADME, organism-based; details: in vivo; method in brief: as §1
Rattus norvegicus [7] = assay: Anti-alzheimer activity in rat assessed as reduction in amyloid beta40 levels in cerebrospinal fluid at 10 mg/kg, po relative to control; format: functional; design: scale not given: the % may be the effect or the level left
[8] = Volume of distribution at steady state in Han Wistar rat at 2 mg/kg, iv; format: ADME, organism-based; details: in vivo, read-out: Vdss; method in brief: as §1
[9] = AUC (0 to infinity) in Han Wistar rat at 10 mg/kg, po; format: ADME, organism-based; design: dose 10 mg/kg, route oral, time infinity; details: in vivo; method in brief: as §2

Cytochrome P450 3A4, sequence (P08684 whole entry): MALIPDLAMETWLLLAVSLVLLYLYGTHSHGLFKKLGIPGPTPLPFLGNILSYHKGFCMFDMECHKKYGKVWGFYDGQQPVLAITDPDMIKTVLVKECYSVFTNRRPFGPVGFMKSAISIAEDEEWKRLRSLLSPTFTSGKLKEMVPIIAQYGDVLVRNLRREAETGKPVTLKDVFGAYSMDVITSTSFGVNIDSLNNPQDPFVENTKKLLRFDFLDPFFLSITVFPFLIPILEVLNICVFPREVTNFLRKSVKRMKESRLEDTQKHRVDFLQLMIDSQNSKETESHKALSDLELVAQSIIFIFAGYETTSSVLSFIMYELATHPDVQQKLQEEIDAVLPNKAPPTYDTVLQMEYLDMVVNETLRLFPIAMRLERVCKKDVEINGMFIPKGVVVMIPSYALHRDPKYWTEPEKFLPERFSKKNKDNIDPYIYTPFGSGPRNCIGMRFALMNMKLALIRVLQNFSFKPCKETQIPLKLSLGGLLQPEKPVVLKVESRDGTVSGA
Beta-secretase 1, sequence (P56817 whole entry): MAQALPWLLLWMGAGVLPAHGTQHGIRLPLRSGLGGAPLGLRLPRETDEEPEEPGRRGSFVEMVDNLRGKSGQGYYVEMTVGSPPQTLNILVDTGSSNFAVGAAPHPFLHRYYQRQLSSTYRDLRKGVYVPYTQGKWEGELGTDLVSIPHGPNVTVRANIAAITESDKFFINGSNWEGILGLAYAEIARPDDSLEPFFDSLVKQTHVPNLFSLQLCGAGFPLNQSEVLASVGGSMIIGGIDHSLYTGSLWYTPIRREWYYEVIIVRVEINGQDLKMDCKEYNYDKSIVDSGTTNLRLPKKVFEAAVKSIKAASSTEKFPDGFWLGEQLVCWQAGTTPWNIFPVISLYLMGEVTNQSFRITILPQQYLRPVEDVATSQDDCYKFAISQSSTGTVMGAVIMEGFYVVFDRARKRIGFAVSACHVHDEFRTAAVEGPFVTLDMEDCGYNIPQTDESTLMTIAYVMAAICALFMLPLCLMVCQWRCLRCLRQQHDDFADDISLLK

| SMILES | IC50 (Cytochrome P450 3A4) [nM] | Ki (Beta-secretase 1) [nM] | further results |
| --- | --- | --- | --- |
| CN1C(=O)[C@@H]2CN(c3ccc(F)cc3)C[C@]2(c2cc(-c3cccc(C#N)c3)cs2)N=C1N | > 30000 | – | – |
| COc1nc(N2C[C@H]3C(=O)N(C)C(=N)N[C@@]3(c3cc(-c4cccc(C#N)c4)cs3)C2)ncc1F | – | – | Activity (Rattus norvegicus [1]): 45% |
| COc1nc(N2C[C@H]3C(=O)N(C)C(=N)N[C@@]3(c3cc(-c4cccc(C#N)c4)cs3)C2)nc(C)c1F | 11000 | 0.7 | – |
| Cc1nc(N2C[C@H]3C(=O)N(C)C(=N)N[C@@]3(c3cc(-c4cccc(C#N)c4)cs3)C2)nc(C)c1F | – | 1 | half-life [2]: 2.1 h; Cmax [3]: 5.8 µM; fraction unbound [4]: 0.003; bioavailability [5]: 54%; clearance [6]: 5.6 mL/min/kg; Activity (Rattus norvegicus [7]): 54%; Vd [8]: 1 L/kg; AUC(0-inf) [9]: 34 µM·h |
| CN1C(=N)N[C@@]2(c3cc(-c4ccc(Cl)c(C#N)c4)cs3)CN(c3ncc(F)cn3)C[C@H]2C1=O | 5500 | 10 | – |
| CN1C(=N)N[C@@]2(c3cc(-c4cccc(C#N)c4)cs3)CN(c3ncc(F)c(N4CCCC4)n3)C[C@H]2C1=O | > 30000 | 3 | Activity (Rattus norvegicus [7]): 2% |
| CN1C(=O)[C@@H]2CN(c3ncccn3)C[C@]2(c2cc(-c3cccc(C#N)c3)cs2)N=C1N | > 30000 | – | – |
| CN1C(=N)N[C@@]2(c3cc(-c4cccc(C#N)c4)cs3)CN(c3ncc(F)c(N4CCOCC4)n3)C[C@H]2C1=O | > 30000 | 1 | Activity (Rattus norvegicus [7]): 17% |
| CN1C(=N)N[C@@]2(c3cc(-c4ccc(F)c(C#N)c4)cs3)CN(c3ncc(F)cn3)C[C@H]2C1=O | 5700 | 4 | – |

Now from value to molecule, other results behind:

| IC50 (Cytochrome P450 3A4) [nM] | Ki (Beta-secretase 1) [nM] | SMILES | further results |
| --- | --- | --- | --- |
| 1000 | 10 | CN1C(=N)N[C@@]2(c3cc(-c4cc(F)cc(F)c4)cs3)CN(c3ncc(F)cn3)C[C@H]2C1=O | – |
| 700 | 1 | CCOc1nc(N2C[C@H]3C(=O)N(C)C(=N)N[C@@]3(c3cc(-c4cccc(C#N)c4)cs3)C2)ncc1F | Activity (Rattus norvegicus [1]): 20% |
| 1200 | 1 | CN1C(=N)N[C@@]2(c3cc(-c4cccc(Cl)c4)cs3)CN(c3ncc(F)cn3)C[C@H]2C1=O | – |
| 1600 | 1 | COc1cc(C#N)cc(-c2csc([C@]34CN(c5ncc(F)cn5)C[C@H]3C(=O)N(C)C(=N)N4)c2)c1 | – |
| 1600 | 2 | CN1C(=N)N[C@@]2(c3cc(-c4cc(F)cc(C#N)c4)cs3)CN(c3ncc(F)cn3)C[C@H]2C1=O | – |
| 1200 | 1 | CCCOc1nc(N2C[C@H]3C(=O)N(C)C(=N)N[C@@]3(c3cc(-c4cccc(C#N)c4)cs3)C2)ncc1F | Activity (Rattus norvegicus [1]): 12% |
| 900 | 100 | CN1C(=N)N[C@@]2(c3cc(Br)cs3)CN(c3ncc(F)cn3)C[C@H]2C1=O | – |
| 600 | 0.7 | Cc1nc(N2C[C@H]3C(=O)N(C)C(=N)N[C@@]3(c3cc(-c4cccc(C#N)c4)cs3)C2)ncc1F | Activity (Rattus norvegicus [7]): 38% |
| 900 | 1 | CCc1nc(N2C[C@H]3C(=O)N(C)C(=N)N[C@@]3(c3cc(-c4cccc(C#N)c4)cs3)C2)ncc1F | Activity (Rattus norvegicus [7]): 49% |
